# Calls of active or inactive are those of the source. No cut-off for these calls is given here.
# Key:
# [1] = biological target: T1, Oxysterols receptor LXR-alpha (Homo sapiens, UniProt Q13133); assay: Activation of GAL4 fused human LXR alpha expressed in HEK293 cells after 24 hrs by luciferase reporter gene assay; type: cell-based
# T1 sequence (Q13133 whole entry): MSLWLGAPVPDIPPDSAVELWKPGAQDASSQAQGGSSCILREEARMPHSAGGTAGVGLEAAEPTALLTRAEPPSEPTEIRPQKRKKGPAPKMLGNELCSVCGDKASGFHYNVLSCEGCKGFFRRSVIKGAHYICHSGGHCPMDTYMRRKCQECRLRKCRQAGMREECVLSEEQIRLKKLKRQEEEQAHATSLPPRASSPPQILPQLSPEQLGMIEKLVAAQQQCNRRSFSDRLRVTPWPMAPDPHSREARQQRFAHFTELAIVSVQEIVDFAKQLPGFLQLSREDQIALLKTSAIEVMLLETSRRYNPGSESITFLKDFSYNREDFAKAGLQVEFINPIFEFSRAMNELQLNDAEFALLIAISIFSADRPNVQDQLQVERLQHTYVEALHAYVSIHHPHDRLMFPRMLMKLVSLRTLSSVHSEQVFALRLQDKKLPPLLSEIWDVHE
# Summary of the method: (§1)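 HEK293 cells (4x10⁴/well), grown in DMEM with 10% FBS at 37 °C under 5% CO₂, transiently co-transfected with pMH100X4-TK-luc, Renilla and the Gal4-LXR-α or Gal4-LXR-β plasmid. Dosing began 6 h after transfection and lasted 24 h, at 32, 16, 8, 4, 2 and 1 μM. Dual luciferase read-out. EC50 came from dose-response curves, averaged over three to five independent experiments, ± SD.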
# [2] = biological target: T2, Oxysterols receptor LXR-beta (Homo sapiens, UniProt P55055); assay: Activation of GAL4 fused human LXR beta expressed in HEK293 cells after 24 hrs by luciferase reporter gene assay; type: cell-based; summary of the method: as §1
# T2 sequence (P55055 whole entry): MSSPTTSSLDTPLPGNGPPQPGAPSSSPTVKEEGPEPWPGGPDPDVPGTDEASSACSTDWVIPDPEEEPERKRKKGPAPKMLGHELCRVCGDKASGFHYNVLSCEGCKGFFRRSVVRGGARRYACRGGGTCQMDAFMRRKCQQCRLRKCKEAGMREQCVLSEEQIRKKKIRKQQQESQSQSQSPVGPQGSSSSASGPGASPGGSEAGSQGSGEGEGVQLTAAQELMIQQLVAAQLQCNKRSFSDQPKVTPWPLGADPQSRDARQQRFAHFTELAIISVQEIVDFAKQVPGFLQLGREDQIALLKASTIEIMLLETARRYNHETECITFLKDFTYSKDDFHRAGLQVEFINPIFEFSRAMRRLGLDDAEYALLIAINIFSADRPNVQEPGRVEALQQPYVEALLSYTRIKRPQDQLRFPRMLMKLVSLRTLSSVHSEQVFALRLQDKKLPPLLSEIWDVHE
# [3] = system: HEK293; assay: Activation of GAL4 fused human RXR expressed in HEK293 cells at 10 uM after 24 hrs by luciferase reporter gene assay
# [4] = species on record: Homo sapiens; assay: Agonist activity at LXR in human U937 cells assessed as upregulation of ABCA1 mRNA levels at 10 uM after 6 hrs by qPCR analysis; type: cell-based
# Summary of the method: (§2)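 U937 cells, 3x10⁶ in 10 ml RPMI with 10% FBS, differentiated with PMA 10 ng/ml for 72 h at 37 °C, then treated with ligand (10 μM) for 6 h. Total RNA was isolated with TRIZOL; 2 µg was reverse-transcribed for 1 h at 42 °C. Transcripts were measured by qPCR. Mean ± SD of three biological samples; ANOVA with Dunnett's test.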
# [5] = Agonist activity at LXR in human U937 cells assessed as upregulation of SREBP1c mRNA levels at 10 uM after 6 hrs by qPCR analysis; type: cell-based; summary of the method: as §2
# [6] = Agonist activity at LXR in human U937 cells assessed as upregulation of FASN mRNA levels at 10 uM after 6 hrs by qPCR analysis; type: cell-based; summary of the method: as §2
# [7] = Agonist activity at LXR in human HepG2 cells assessed as upregulation of SCD1 mRNA levels at 10 uM after 6 hrs by qPCR analysis; type: cell-based
# Summary of the method: (§3)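 HepG2 cells treated with ligand (10 μM). Total RNA was extracted with TRIZOL; 2 µg was reverse-transcribed (1 h, 42 °C). SREBP1c, FASN and SCD1 transcripts were measured by qPCR. Mean ± SD of three biological samples; ANOVA with Dunnett's test.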
# [8] = Agonist activity at LXR in human HepG2 cells assessed as upregulation of FASN mRNA levels at 10 uM after 6 hrs by qPCR analysis; type: cell-based; summary of the method: as §3
# [9] = Agonist activity at LXR in human U937 cells assessed as upregulation of SCD1 mRNA levels at 10 uM after 6 hrs by qPCR analysis relative to control; type: cell-based; conditions: for Activity: human, 6 h, 10 µM; for fold induction at 10 µM: Homo sapiens, U-937, 6 h, read-out: FC; summary of the method: as §2
# [10] = biological target: T3, Oxysterols receptor LXR-alpha (Homo sapiens) (UniProt Q13133); assay: Activation of GAL4 fused human LXR alpha expressed in HEK293 cells after 24 hrs by luciferase reporter gene assay relative to 22R-HC; type: cell-based
# T3 sequence (whole entry): T1 sequence (Q13133 whole entry)
# Summary of the method: (§4)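 HEK293 cells carrying the Gal4-LXR-α or Gal4-LXR-β chimera plus the pMH100X4-TK-luc and Renilla reporters. Treatment started 6 h post-transfection and ran 24 h. Dual luciferase read-out. Efficacy is given as % of the response to 8 μM 22R-HC, ± SD, from three to five independent experiments.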
# [11] = Agonist activity at LXR in human HepG2 cells assessed as upregulation of SREBP1c mRNA levels at 10 uM after 6 hrs by qPCR analysis; type: cell-based; summary of the method: as §3
# [12] = biological target: T4, Peroxisome proliferator-activated receptor gamma (Homo sapiens) (UniProt P37231); assay: Activation of GAL4 fused human PPARgamma expressed in HEK293 cells at 10 uM after 24 hrs by luciferase reporter gene assay
# T4 sequence (whole entry): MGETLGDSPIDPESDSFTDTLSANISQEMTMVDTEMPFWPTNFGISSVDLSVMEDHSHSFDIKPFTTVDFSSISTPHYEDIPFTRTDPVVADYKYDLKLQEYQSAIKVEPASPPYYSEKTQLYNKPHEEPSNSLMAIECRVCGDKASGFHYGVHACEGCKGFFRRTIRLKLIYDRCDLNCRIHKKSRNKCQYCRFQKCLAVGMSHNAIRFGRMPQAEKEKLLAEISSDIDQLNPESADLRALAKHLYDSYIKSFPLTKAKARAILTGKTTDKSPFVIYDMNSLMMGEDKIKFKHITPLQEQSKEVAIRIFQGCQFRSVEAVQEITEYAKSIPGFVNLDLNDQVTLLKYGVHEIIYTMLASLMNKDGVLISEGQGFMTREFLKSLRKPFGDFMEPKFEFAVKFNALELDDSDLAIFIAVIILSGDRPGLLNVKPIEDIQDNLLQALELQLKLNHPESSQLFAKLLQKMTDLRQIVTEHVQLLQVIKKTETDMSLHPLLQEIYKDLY
# [13] = species on record: Homo sapiens; assay: Agonist activity at LXR in human U937 cells assessed as downregulation of LPS-induced TNFalpha mRNA expression at 10 uM after 6 hrs by qPCR analysis; type: cell-based
# Summary of the method: (§5)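 PMA-differentiated U937 cells (10 ng/ml PMA, 72 h) were given LPS 100 ng/ml together with compound (10 μM) for 6 h. CCL2 and TNFα mRNA were measured by qPCR after TRIZOL RNA extraction and reverse transcription. Three biological samples per group, mean ± SD.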
# [14] = species on record: Homo sapiens; assay: Agonist activity at LXR in human U937 cells assessed as downregulation of LPS-induced CCL2 mRNA expression at 10 uM after 6 hrs by qPCR analysis; type: cell-based; summary of the method: as §5
# [15] = biological target: T5, Oxysterols receptor LXR-beta (Homo sapiens) (UniProt P55055); assay: Activation of GAL4 fused human LXR beta expressed in HEK293 cells after 24 hrs by luciferase reporter gene assay relative to 22R-HC; type: cell-based; summary of the method: as §4
# T5 sequence (whole entry): T2 sequence (P55055 whole entry)
Efficacy [15],SMILES,EC50 [1],EC50 [2],Activity [3],Activity [4],Activity [5],Activity [6],Activity [7],Activity [8],Activity [9],Efficacy [10],Activity [11],Activity [12],Activity [13],Activity [14],fold induction at 10 µM [9]
–,CC[C@H](CC(=O)[C@@H](C)[C@H]1CC[C@H]2[C@@H]3CC=C4C[C@@H](O)CC[C@]4(C)[C@H]3CC[C@]12C)C(C)C,Not Active,Not Active,–,–,–,–,–,–,–,–,–,–,–,–,–
–,CC(C)[C@@H](C)[C@H](O)C[C@@H](C)[C@H]1CC[C@H]2C3=CC=C4C[C@@H](O)CC[C@]4(C)[C@H]3CC[C@]12C,–,Not Active,inactive,Active,Not Active,Not Active,Not Active,Not Active,Not Active,63.9%,Not Active,inactive,–,–,–
–,CC[C@@H](C(C)C)[C@H](O)C[C@@H](C)[C@H]1CC[C@H]2[C@@H]3CC=C4C[C@@H](O)CC[C@]4(C)[C@H]3CC[C@]12C,–,–,inactive,Active,Not Active,Not Active,Not Active,Not Active,Not Active,–,Not Active,inactive,Active,Active,–
–,CC(C)[C@@H](C)CC(=O)[C@@H](C)[C@H]1CC[C@H]2C3=CC=C4C[C@@H](O)CC[C@]4(C)[C@H]3CC[C@]12C,–,Not Active,inactive,Active,Not Active,Not Active,Not Active,Not Active,Not Active,70.2%,Not Active,inactive,–,–,–
46.4%,CC[C@H](C(=O)C[C@@H](C)[C@H]1CC[C@H]2[C@@H]3CC=C4C[C@@H](O)CC[C@]4(C)[C@H]3CC[C@]12C)C(C)C,–,–,inactive,Active,Not Active,Not Active,Not Active,Not Active,–,12.4%,Not Active,inactive,Active,–,< 2
–,O=S(=O)(c1ccccc1)N(CC(F)(F)F)c1ccc(C(O)(C(F)(F)F)C(F)(F)F)cc1 [T091317],–,–,–,Active,Active,Not Active,Not Active,Not Active,Not Active,–,Not Active,–,–,Active,–
36.3%,CC[C@@H](C(C)C)[C@@H]1O[C@H]1[C@@H](C)[C@H]1CC[C@H]2[C@@H]3CC=C4C[C@@H](O)CC[C@]4(C)[C@H]3CC[C@]12C,–,–,inactive,Active,Not Active,Not Active,Not Active,Not Active,Not Active,56.8%,Not Active,inactive,–,–,–
–,CC(C)[C@@H](C)C(=O)C[C@@H](C)[C@H]1CC[C@H]2C3=CC=C4C[C@@H](O)CC[C@]4(C)[C@H]3CC[C@]12C,–,Not Active,inactive,Active,Not Active,Not Active,Not Active,Not Active,Not Active,151%,Not Active,inactive,–,–,–
142%,CC[C@@H](C(C)C)[C@H]1O[C@@H]1[C@@H](C)[C@H]1CC[C@H]2[C@@H]3CC=C4C[C@@H](O)CC[C@]4(C)[C@H]3CC[C@]12C,–,–,inactive,Active,Not Active,Not Active,Not Active,Not Active,Not Active,489%,Active,inactive,Active,–,–

SMILES,Efficacy [15],EC50 [1],EC50 [2],Activity [3],Activity [4],Activity [5],Activity [6],Activity [7],Activity [8],Activity [9],Efficacy [10],Activity [11],Activity [12],Activity [13],Activity [14],fold induction at 10 µM [9]
CC(C)[C@@H](C)[C@@H]1O[C@H]1[C@@H](C)[C@H]1CC[C@H]2C3=CC=C4C[C@@H](O)CC[C@]4(C)[C@H]3CC[C@]12C,48.5%,–,–,inactive,Active,Not Active,Not Active,Not Active,Not Active,–,51.7%,Active,inactive,–,Active,< 2
